Series [1] is described as follows: Cmax in Wistar rat at 1 mg/kg, po. It is filed as ADME, organism-based. Set-up: dose 1 mg/kg, route oral. The settings on record: in vivo. The procedure, abridged:
(§1)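 Male Wistar rats given a single oral dose of 1 mg/kg as a suspension in 0.5% methylcellulose with 0.1% Tween 80. Plasma levels of sulfoxide prodrug and sulfone parent were followed over time. Cmax, tmax and AUC0-t are reported as means (n = 2–3) with SD.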

Series [2] deals with Rattus norvegicus. Kind of series: Inhibition of yeast-induced pyresis in Wistar rat at 3 mg/kg, po. It is filed as functional. The procedure, abridged: (§2)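 Yeast-induced pyresis, an acute model run as a therapeutic protocol. Compounds were given as a single oral dose. Temperature was recorded at 1 h intervals from 1 to 5 h after dosing and expressed as % inhibition.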
For series [3], the system named is Rattus norvegicus. Briefly: Inhibition of adjuvant-induced arthritis in Wistar rat at 1 mg/kg, po. It is filed as functional. The procedure, abridged:
(§3)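 Adjuvant-induced arthritis in male Wistar rats, therapeutic protocol. Compounds were given orally once daily for 7 days, starting on day 14 after arthritis induction. Paw edema was measured 24 h after the last dose and expressed as % inhibition.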

Series [4] has as its system Liver microsomes. Briefly: Stability in rat liver microsomes. It is filed as ADME, Microsome. The procedure, abridged: (§4)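 Compound at 5 µM was incubated with human or rat liver microsomes (1 mg/mL microsomal protein) for 30 min at 37 °C. Result is given as % metabolism.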
In general terms: Liver microsomes are vesicles of endoplasmic reticulum, rich in cytochrome P450 enzymes.

Series [5] can be described thus: Solubility in PBS at pH 7.2. In kind it is physicochemical.
Series [6] can be described thus: Solubility in SGF at pH 1.8. In kind it is physicochemical.
A short description of series [7]: AUC(0-t) in Wistar rat at 1 mg/kg, po. It is filed as ADME, organism-based. As to conditions: plasma. Also noted: dose 1 mg/kg, route oral. In a few lines: as §1
The subject of series [8] is Liver microsomes. Kind of series: Stability in human liver microsomes. It is filed as ADME, Microsome. The procedure, abridged:
as §4

Series [9] can be described thus: Tmax in Wistar rat at 1 mg/kg, po. In kind it is ADME, organism-based. Set-up: dose 1 mg/kg, route oral. The settings on record: in vivo. The procedure, abridged:
as §1

Series [10] deals with T1, Prostaglandin G/H synthase 2 (Homo sapiens, UniProt P35354).
T1 sequence (P35354 whole entry): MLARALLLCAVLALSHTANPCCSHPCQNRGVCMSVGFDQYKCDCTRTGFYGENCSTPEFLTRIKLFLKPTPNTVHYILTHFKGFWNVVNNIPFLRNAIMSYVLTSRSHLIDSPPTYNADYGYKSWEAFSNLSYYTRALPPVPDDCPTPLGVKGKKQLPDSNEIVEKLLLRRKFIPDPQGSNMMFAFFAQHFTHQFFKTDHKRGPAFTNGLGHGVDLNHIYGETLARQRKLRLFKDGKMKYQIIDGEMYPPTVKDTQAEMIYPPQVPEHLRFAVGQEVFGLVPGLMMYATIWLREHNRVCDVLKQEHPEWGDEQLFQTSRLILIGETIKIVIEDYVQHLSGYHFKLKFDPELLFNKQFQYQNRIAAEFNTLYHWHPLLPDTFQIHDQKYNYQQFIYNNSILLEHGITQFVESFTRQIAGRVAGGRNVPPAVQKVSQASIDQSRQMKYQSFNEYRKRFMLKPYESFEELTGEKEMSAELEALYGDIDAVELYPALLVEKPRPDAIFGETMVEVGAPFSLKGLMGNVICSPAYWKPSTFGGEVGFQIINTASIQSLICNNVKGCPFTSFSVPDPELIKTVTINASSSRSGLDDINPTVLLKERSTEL
Kind of series: Inhibition of COX2 in human whole blood. It is filed as tissue-based.

Series [11] concerns the target T2, Prostaglandin G/H synthase 2 (Homo sapiens) (UniProt P35354).
T2 sequence (whole entry): T1 sequence (P35354 whole entry)
Kind of series: Inhibition of COX2 in human whole blood at 10 uM. In kind it is tissue-based.

The subject of series [12] is Rattus norvegicus. Kind of series: Inhibition of adjuvant-induced arthritis in Wistar rat at 0.3 mg/kg, po. In kind it is functional. The procedure, abridged:
as §3

In series [13] the test system is Rattus norvegicus. Briefly: Inhibition of yeast-induced pyresis in Wistar rat at 1 mg/kg, po. It is filed as functional. The procedure, abridged: as §2
The subject of series [14] is Rattus norvegicus. Briefly: Tmax for parent compound after prodrug dosing in Wistar rat at 1 mg/kg, po. It is filed as ADME, organism-based. Set-up: dose 1 mg/kg, route oral. As to conditions: in vivo. In a few lines: as §1
Series [15] deals with Rattus norvegicus. Briefly: AUC(0-t) for parent compound after prodrug dosing in Wistar rat at 1 mg/kg, po. In kind it is ADME, organism-based, Plasma. Also noted: dose 1 mg/kg, route oral. As to conditions: in vivo. In a few lines:
as §1

The test system of series [16] is Rattus norvegicus. Kind of series: Cmax for parent compound after prodrug dosing in Wistar rat at 1 mg/kg, po. It is filed as ADME, organism-based. Set-up: dose 1 mg/kg, route oral. The settings on record: in vivo. In a few lines:
as §1

In brackets after ≈: the same amount, converted by molar mass. A value given as a limit tells only on which side of the number the result lay.

On to `Cc1ccc(-c2ncc(Cl)cc2-c2ccc(S(C)(=O)=O)cc2)cn1` [ETORICOXIB], for which the peak level in [1] (Cmax) was 427 ng/mL. In addition, the inhibition in vivo (usually the percentage by which the read-out fell short of the control) at 3 mg/kg with Rattus norvegicus [2] is 81%. Further, the inhibition in vivo at 1 mg/kg in the series with Rattus norvegicus [3] came out at 60%. In addition, the results for the Stability in the series on Liver microsomes [4] and in the series on Liver microsomes [8] were 6% and 4%, respectively. Also, the solubility (as a rule, the dissolved amount per volume that the medium holds) was 104 µg/mL (≈ 290 µM) in series [5] and greater than 1000 µg/mL in [6]. Further, the AUC(0-t) (commonly exposure summed from dosing to a finite time, without extrapolation to infinity) in [7] was determined as 1660 ng·h/mL. In addition, the Tmax (usually the time at which the peak concentration occurs) in [9] amounted to 18 min.
As to `Cc1ccc(-c2ncc(Cl)cc2-c2ccc([S@+](C)[O-])cc2)cn1`, the results for the Stability in the series on Liver microsomes [4] and with Liver microsomes [8] were 17% and 2%, respectively. The half-inhibitory concentration (IC50) (usually the point on the concentration scale where inhibition reaches its midpoint) in series [10] came out at 3.5 µM.
As to `C[S@@+]([O-])c1ccc(C2=C(c3ccccc3)C(=O)OC2)cc1`, the Stability was 49% in the series on Liver microsomes [4] and 1% in the series with Liver microsomes [8].
Take `Cc1ccc(-c2ncc(Cl)cc2-c2ccc([S@@+](C)[O-])cc2)cn1`: the inhibition – broadly, the share of the control response that was lost under treatment – in series [11] stood at 24.4%. The Stability in the series on Liver microsomes [4] is given as 26%; in the series on Liver microsomes [8], 5%.
As to `CS(=O)(=O)c1ccc(C2=C(c3ccccc3)C(=O)OC2)cc1` [ROFECOXIB], the peak level in series [1] (Cmax) was 237 ng/mL. Also, the inhibition in vivo at 0.3 mg/kg in the series on Rattus norvegicus [12] amounted to 41%. This molecule registered a Stability with Liver microsomes [4] of 38%. Further, at 1 mg/kg the inhibition in vivo with Rattus norvegicus [13] was 48%. Moreover, the solubility in [5] was 15 µg/mL (≈ 47.7 µM); in series [6], 16 µg/mL (≈ 50.9 µM). Also, the AUC(0-t) in series [7] worked out at 531 ng·h/mL. The Tmax in series [9] was determined as 24 min.
For the molecule `C[S@+]([O-])c1ccc(C2=C(c3ccccc3)C(=O)OC2)cc1`, the Stability with Liver microsomes [4] worked out at 40%; in the series on Liver microsomes [8], 4%.
Consider `Cc1ccc(-c2ncc(Cl)cc2-c2ccc([S+](C)[O-])cc2)cn1` (stereo not drawn), for which the Cmax (usually the maximum level reached in the sampled fluid or tissue) in series [1] was 133 ng/mL; in the series on Rattus norvegicus [16], 254 ng/mL. For the same molecule, at 3 mg/kg the inhibition in vivo with Rattus norvegicus [2] was 49%. Further, in the series with Rattus norvegicus [3], the inhibition in vivo at 1 mg/kg is 67%. Besides, the Tmax in the series with Rattus norvegicus [14] came out at 18 min; in [9], 36 min. Further, the Stability in the series on Liver microsomes [4] was 21%; in the series on Liver microsomes [8] it was 6%. Besides, the area under the curve (AUC) (commonly concentration integrated over time) with Rattus norvegicus [15] is 803 ng·h/mL. The solubility in series [5] and in series [6] was greater than 1000 µg/mL in each case. In series [10], the IC50 came to 3.7 µM. In series [7], the AUC(0-t) was found to be 578 ng·h/mL.
Take `C[S+]([O-])c1ccc(C2=C(c3ccccc3)C(=O)OC2)cc1` (stereo not drawn): the Cmax was determined as 334 ng/mL in [1] and 468 ng/mL in the series on Rattus norvegicus [16]. For the same molecule, the inhibition in vivo at 0.3 mg/kg with Rattus norvegicus [12] worked out at 72%. Moreover, the time of peak concentration (Tmax) with Rattus norvegicus [14] stood at 24 min; in series [9], 18 min. For the same molecule, the Stability in the series with Liver microsomes [4] is recorded as 35%; in the series with Liver microsomes [8], 5%. The inhibition in vivo at 1 mg/kg in the series with Rattus norvegicus [13] was 56%. The AUC with Rattus norvegicus [15] was 979 ng·h/mL. Further, the solubility came out at 537 µg/mL (≈ 1800 µM) in series [5] and 717 µg/mL (≈ 2400 µM) in series [6]. This molecule also had an IC50 in series [10] of 4.93 µM. The molecule also yielded an AUC(0-t) in series [7] of 318 ng·h/mL.

Values taken from ChEMBL document CHEMBL1148495, “Racemic and chiral sulfoxides as potential prodrugs of the COX-2 inhibitors Vioxx and Arcoxia” (Bioorg Med Chem Lett, 2006).
